Laboratory results: ChEMBL document CHEMBL2331506, “Design, synthesis, antiviral and cytostatic evaluation of novel isoxazolidine nucleotide analogues with a carbamoyl linker” (Bioorg Med Chem, 2013)
The source made the active and inactive calls. The rule behind the calls is not given here.

Columns and labels:
Influenza A virus [1] = experiment: Antiviral activity against Influenza A virus H1N1 infected in dog MDCK cells assessed as reduction of virus-induced cytopathogenicity at 250 uM; assay type: functional, organism-based
Procedure, shortened: (§1)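 Confluent cell monolayers were infected with 100 CCID50 of virus while exposed to varying compound concentrations. Cytopathicity was scored once it was complete in untreated infected controls. EC50 was taken as the concentration that reduced virus-induced cytopathogenicity by 50%.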

Human alphaherpesvirus 1 [2] = experiment: Antiviral activity against Herpes simplex virus 1 KOS infected in human HEL cells assessed as reduction of virus-induced cytopathogenicity at 250 uM; assay type: functional, organism-based
Procedure, shortened: (§2)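 Confluent monolayers (HEL fibroblasts, Vero, or HeLa cells as listed) were infected with 100 CCID50 of virus in the presence of varying compound concentrations. Virus-induced cytopathicity or plaque formation was scored once cytopathicity was complete in untreated infected controls. EC50 was taken as the concentration reducing cytopathogenicity or plaque formation by 50%.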

Influenza B virus = experiment: Antiviral activity against Influenza B virus infected in dog MDCK cells assessed as reduction of virus-induced cytopathogenicity at 250 uM; assay type: functional, organism-based; procedure, shortened: as §1
Felid alphaherpesvirus 1 = experiment: Antiviral activity against Feline herpes virus infected in cat CRFK cells assessed as reduction of virus-induced cytopathogenicity at 250 uM; assay type: functional, organism-based
Human alphaherpesvirus 2 = experiment: Antiviral activity against Herpes simplex virus 2 G infected in human HEL cells assessed as reduction of virus-induced cytopathogenicity at 250 uM; assay type: functional, organism-based; conditions: strain G; procedure, shortened: as §2
HeLa [3] = experiment: Cytostatic activity against human HeLa cells assessed as inhibition of cell proliferation after 72 hrs by Coulter counter analysis; assay type: functional, cell-based
Procedure, shortened: (§3)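 Each well received (5–7.5) × 10^4 tumor cells plus compound. L1210 cells grew 48 h and CEM and HeLa cells grew 72 h, at 37 °C in humidified CO2. Cells were then counted electronically, and IC50 was taken as the concentration inhibiting proliferation by 50%.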

[4] = Cytotoxicity against cat CRFK cells assessed as alteration of cell morphology up to 100 uM by microscopic analysis; assay type: cell-based, Felis catus
Procedure, shortened: (§4)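 Uninfected host-cell cultures were exposed to compound and examined by microscopy. Cytotoxicity was expressed as the minimum cytotoxic concentration (MCC) causing a microscopically detectable alteration of normal cell morphology.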

MDCK = experiment: Cytotoxicity against dog MDCK cells assessed as alteration of cell morphology up to 100 uM by microscopic analysis; assay type: cell-based, Canis lupus familiaris; procedure, shortened: as §4
[5] = test system: Vesicular stomatitis virus; experiment: Antiviral activity against Vesicular stomatitis virus infected in human HeLa cells assessed as reduction of virus-induced cytopathogenicity at 250 uM; assay type: functional, organism-based; procedure, shortened: as §1
HEL = experiment: Cytotoxicity against human HEL cells assessed as alteration of cell morphology up to 100 uM by microscopic analysis; assay type: cell-based; procedure, shortened: as §4
Human respirovirus 3 = experiment: Antiviral activity against Parainfluenza virus 3 infected in african green monkey Vero cells assessed as reduction of virus-induced cytopathogenicity at 250 uM; assay type: functional, organism-based; procedure, shortened: as §2
Coxsackievirus B4 = experiment: Antiviral activity against Coxsackievirus B4 infected in african green monkey Vero cells assessed as reduction of virus-induced cytopathogenicity at 250 uM; assay type: functional, organism-based; procedure, shortened: as §2
Feline coronavirus = experiment: Antiviral activity against Feline coronavirus infected in cat CRFK cells assessed as reduction of virus-induced cytopathogenicity at 250 uM; assay type: functional, organism-based
[6] = test system: Human immunodeficiency virus 2; experiment: Antiviral activity against Human immunodeficiency virus 2 ROD infected in human CEM cells assessed as reduction of virus-induced giant cell formation at 250 uM after 4 to 5 days; assay type: functional, organism-based; conditions: CCRF-CEM
Procedure, shortened: (§5)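 CEM cells at 3 × 10^5 cells/mL were infected with HIV at 100 CCID50 per mL in the presence of compound dilutions. They were held 4–5 days at 37 °C in humidified CO2. Syncytium (giant cell) formation was scored microscopically, and EC50 was taken as the concentration inhibiting giant cell formation by 50%.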

Vero = experiment: Cytotoxicity against african green monkey Vero cells assessed as alteration of cell morphology up to 100 uM by microscopic analysis; assay type: cell-based; conditions: chlorocebus sabaeus; procedure, shortened: as §4
Influenza A virus [7] = experiment: Antiviral activity against Influenza A virus H3N2 infected in dog MDCK cells assessed as reduction of virus-induced cytopathogenicity at 250 uM; assay type: functional, organism-based; procedure, shortened: as §1
L1210 = experiment: Cytostatic activity against mouse L1210 cells assessed as inhibition of cell proliferation after 48 hrs by Coulter counter analysis; assay type: functional, cell-based; conditions: L1210, 48 h; procedure, shortened: as §3
[8] = test system: Respiratory syncytial virus; experiment: Antiviral activity against Respiratory syncytial virus long infected in human HeLa cells assessed as reduction of virus-induced cytopathogenicity at 250 uM; assay type: functional, organism-based; procedure, shortened: as §2
HeLa [9] = experiment: Cytotoxicity against human HeLa cells assessed as alteration of cell morphology up to 100 uM by microscopic analysis; assay type: cell-based; procedure, shortened: as §4
[10] = test system: Human immunodeficiency virus 1; experiment: Antiviral activity against Human immunodeficiency virus 1 3B infected in human CEM cells assessed as reduction of virus-induced giant cell formation at 250 uM after 4 to 5 days; assay type: functional, organism-based; conditions: CCRF-CEM; procedure, shortened: as §5
Punta Toro virus = experiment: Antiviral activity against Punta Toro virus infected in african green monkey Vero cells assessed as reduction of virus-induced cytopathogenicity at 250 uM; assay type: functional, organism-based; procedure, shortened: as §2
[11] = test system: Mammalian orthoreovirus 1; experiment: Antiviral activity against Reovirus 1 infected in african green monkey Vero cells assessed as reduction of virus-induced cytopathogenicity at 250 uM; assay type: functional, organism-based; procedure, shortened: as §2
Human alphaherpesvirus 1 [12] = experiment: Antiviral activity against thymidine kinase-deficient, ACV-resistant Herpes simplex virus 1 KOS infected in human HEL cells assessed as reduction of virus-induced cytopathogenicity at 250 uM; assay type: functional, organism-based; procedure, shortened: as §1
CCRF-CEM = experiment: Cytostatic activity against human CEM cells assessed as inhibition of cell proliferation after 72 hrs by Coulter counter analysis; assay type: functional, cell-based; procedure, shortened: as §3
[13] = test system: Vesicular stomatitis virus; experiment: Antiviral activity against Vesicular stomatitis virus infected in human HEL cells assessed as reduction of virus-induced cytopathogenicity at 250 uM; assay type: functional, organism-based; procedure, shortened: as §1
Sindbis virus = experiment: Antiviral activity against Sindbis virus infected in african green monkey Vero cells assessed as reduction of virus-induced cytopathogenicity at 250 uM; assay type: functional, organism-based; procedure, shortened: as §2

| SMILES | inhibition (Influenza A virus [1]) | inhibition (Human alphaherpesvirus 1 [2]) | inhibition (Influenza B virus) | inhibition (Felid alphaherpesvirus 1) | inhibition (Human alphaherpesvirus 2) | IC50 (HeLa [3]) [µM] | Activity [4] | Activity (MDCK) | inhibition [5] | Activity (HEL) | inhibition (Human respirovirus 3) | inhibition (Coxsackievirus B4) | inhibition (Feline coronavirus) | inhibition [6] | Activity (Vero) | inhibition (Influenza A virus [7]) | IC50 (L1210) [µM] | inhibition [8] | Activity (HeLa [9]) | inhibition [10] | further results |
| --- | --- | --- | --- | --- | --- | --- | --- | --- | --- | --- | --- | --- | --- | --- | --- | --- | --- | --- | --- | --- | --- |
| CCOP(=O)(OCC)[C@H]1C[C@H](C(=O)Nc2ccc(Cl)cc2)ON1C (relative stereo) | inactive | inactive | inactive | inactive | inactive | ≥ 250 | Non-toxic | Non-toxic | inactive | Non-toxic | inactive | inactive | inactive | inactive | Non-toxic | inactive | > 250 | inactive | Non-toxic | inactive | inhibition (Punta Toro virus): inactive; inhibition [11]: inactive; inhibition (Human alphaherpesvirus 1 [12]): inactive; IC50 (CCRF-CEM): > 250 µM; inhibition [13]: inactive; inhibition (Sindbis virus): inactive |
| CCOP(=O)(OCC)[C@H]1C[C@H](C(=O)Nc2ccc(Br)cc2)ON1C (mixture of isomers) | inactive | inactive | inactive | inactive | inactive | ≥ 250 | Non-toxic | Non-toxic | inactive | Non-toxic | inactive | inactive | inactive | inactive | Non-toxic | inactive | 177 | inactive | Non-toxic | inactive | inhibition (Punta Toro virus): inactive; inhibition [11]: inactive; inhibition (Human alphaherpesvirus 1 [12]): inactive; IC50 (CCRF-CEM): 227 µM; inhibition [13]: inactive; inhibition (Sindbis virus): inactive |
| CCOP(=O)(OCC)[C@@H]1C[C@H](C(=O)Nc2ccc(C(C)=O)cc2)ON1C (racemic) | inactive | inactive | inactive | inactive | inactive | 211 | Non-toxic | Non-toxic | inactive | Non-toxic | inactive | inactive | inactive | inactive | Non-toxic | inactive | 150 | inactive | Non-toxic | inactive | inhibition (Punta Toro virus): inactive; inhibition [11]: inactive; inhibition (Human alphaherpesvirus 1 [12]): inactive; IC50 (CCRF-CEM): 227 µM; inhibition [13]: inactive; inhibition (Sindbis virus): inactive |
| CCOP(=O)(OCC)[C@@H]1C[C@H](C(=O)Nc2ccccc2F)ON1C (racemic) | inactive | inactive | inactive | inactive | inactive | 177 | Non-toxic | Non-toxic | inactive | Non-toxic | inactive | inactive | inactive | inactive | Non-toxic | inactive | 130 | inactive | Non-toxic | inactive | inhibition (Punta Toro virus): inactive; inhibition [11]: inactive; inhibition (Human alphaherpesvirus 1 [12]): inactive; IC50 (CCRF-CEM): 145 µM; inhibition [13]: inactive; inhibition (Sindbis virus): inactive |
| CCOP(=O)(OCC)[C@H]1C[C@H](C(=O)Nc2ccc(C(C)=O)cc2)ON1C (mixture of isomers) | inactive | inactive | inactive | inactive | inactive | > 250 | Non-toxic | Non-toxic | inactive | Non-toxic | inactive | inactive | inactive | inactive | Non-toxic | inactive | > 250 | inactive | Non-toxic | inactive | inhibition (Punta Toro virus): inactive; inhibition [11]: inactive; inhibition (Human alphaherpesvirus 1 [12]): inactive; IC50 (CCRF-CEM): > 250 µM; inhibition [13]: inactive; inhibition (Sindbis virus): inactive |
